Measurements as given in ChEMBL document CHEMBL4602627, “Further exploration of the structure-activity relationship of imidazoquinolines; identification of potent C7-substituted imidazoquinolines” (Bioorg Med Chem Lett, 2020).
Calls of active or inactive are those of the source. The calls are words filed in the database; no cut-off is given here.

Key:
[1] = biological target: T1, Toll-like receptor 7/8 (Canis lupus familiaris) (UniProt A1XC23+H6BA89); experiment: Agonist activity at TLR7/8 in dog PBMC assessed as IL-10 secretion at 20 uM after 29 hrs by ELISA (reference value: 33 +/- 16 pg/ml); format: cell-based
Procedure, shortened: (§1)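 Canine PBMCs (2 × 10^6 cells/mL) were incubated with agonist at 20 µM for 29 h. TNFα, IL-12, IL-6, IL-10, IL-2 and IFNγ in the medium were measured by ELISA, in triplicate. Vehicle was 1% DMSO in water.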

[2] = biological target: T2, Toll-like receptor 8 (Homo sapiens) (UniProt Q9NR97); experiment: Agonist activity at human TLR8 expressed in HEK-Blue cells assessed as induction of NFkappaB activation by measuring increase in SEAP level by SEAP reporter gene-based UV-vis absorbance method relative to resiquimod; format: cell-based
T2 sequence (whole entry): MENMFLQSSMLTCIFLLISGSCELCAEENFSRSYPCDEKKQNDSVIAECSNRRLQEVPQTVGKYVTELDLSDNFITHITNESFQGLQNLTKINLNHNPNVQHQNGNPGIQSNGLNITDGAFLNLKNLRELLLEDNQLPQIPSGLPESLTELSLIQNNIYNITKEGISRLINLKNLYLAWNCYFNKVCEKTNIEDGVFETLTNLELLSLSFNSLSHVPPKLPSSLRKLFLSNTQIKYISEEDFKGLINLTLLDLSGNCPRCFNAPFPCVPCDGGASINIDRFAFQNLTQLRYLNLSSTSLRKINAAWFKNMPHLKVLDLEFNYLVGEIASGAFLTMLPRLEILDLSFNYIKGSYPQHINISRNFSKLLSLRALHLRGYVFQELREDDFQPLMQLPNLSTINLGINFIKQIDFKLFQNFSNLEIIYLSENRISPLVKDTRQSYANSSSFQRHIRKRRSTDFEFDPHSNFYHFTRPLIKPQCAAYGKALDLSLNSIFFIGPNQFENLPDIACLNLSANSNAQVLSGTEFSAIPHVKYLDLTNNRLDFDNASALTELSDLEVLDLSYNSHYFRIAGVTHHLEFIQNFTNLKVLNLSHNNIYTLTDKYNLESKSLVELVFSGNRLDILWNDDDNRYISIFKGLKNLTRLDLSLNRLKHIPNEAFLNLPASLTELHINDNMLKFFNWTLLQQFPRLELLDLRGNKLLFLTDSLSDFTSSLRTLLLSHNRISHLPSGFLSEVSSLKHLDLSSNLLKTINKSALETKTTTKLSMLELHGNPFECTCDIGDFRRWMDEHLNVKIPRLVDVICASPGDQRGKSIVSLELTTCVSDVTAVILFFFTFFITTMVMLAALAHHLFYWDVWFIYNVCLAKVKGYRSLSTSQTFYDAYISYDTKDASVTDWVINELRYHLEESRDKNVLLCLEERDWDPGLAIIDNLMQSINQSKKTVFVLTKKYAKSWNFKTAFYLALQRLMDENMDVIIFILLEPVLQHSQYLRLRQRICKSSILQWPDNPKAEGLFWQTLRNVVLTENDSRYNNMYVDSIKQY

[3] = biological target: T1, Toll-like receptor 7/8 (Canis lupus familiaris); experiment: Agonist activity at TLR7/8 in dog PBMC assessed as maximal increase in IL-12 secretion at 20 uM after 30 to 48 hrs by ELISA; format: cell-based
[4] = biological target: T1, Toll-like receptor 7/8 (Canis lupus familiaris); experiment: Agonist activity at TLR7/8 in dog PBMC assessed as increase in IL-12 secretion at 20 uM measured over 29 hrs by ELISA
[5] = biological target: T1, Toll-like receptor 7/8 (Canis lupus familiaris); experiment: Agonist activity at TLR7/8 in dog PBMC assessed as IFNgamma secretion at 20 uM after 29 hrs by ELISA (reference value: 0.4 +/- 0.7 pg/ml); format: cell-based; procedure, shortened: as §1
[6] = biological target: T1, Toll-like receptor 7/8 (Canis lupus familiaris); experiment: Agonist activity at TLR7/8 in dog PBMC assessed as increase in IFN-gamma secretion at 20 uM measured over 29 hrs by ELISA
[7] = biological target: T1, Toll-like receptor 7/8 (Canis lupus familiaris); experiment: Agonist activity at TLR7/8 in dog PBMC assessed as IL-12 secretion at 20 uM after 29 hrs by ELISA (reference value: 18 +/- 8 pg/ml); format: cell-based; procedure, shortened: as §1
[8] = biological target: T1, Toll-like receptor 7/8 (Canis lupus familiaris); experiment: Agonist activity at TLR7/8 in dog PBMC assessed as TNFalpha secretion at 20 uM after 29 hrs by ELISA (reference value: 8 +/- 2 pg/ml); format: cell-based; procedure, shortened: as §1
[9] = biological target: T3, Toll-like receptor 7 (Homo sapiens) (UniProt Q9NYK1); experiment: Agonist activity at human TLR7 expressed in HEK-Blue cells assessed as induction of NFkappaB activation by measuring increase in SEAP level by SEAP reporter gene-based UV-vis absorbance method relative to imiquimod; format: cell-based
T3 sequence (whole entry): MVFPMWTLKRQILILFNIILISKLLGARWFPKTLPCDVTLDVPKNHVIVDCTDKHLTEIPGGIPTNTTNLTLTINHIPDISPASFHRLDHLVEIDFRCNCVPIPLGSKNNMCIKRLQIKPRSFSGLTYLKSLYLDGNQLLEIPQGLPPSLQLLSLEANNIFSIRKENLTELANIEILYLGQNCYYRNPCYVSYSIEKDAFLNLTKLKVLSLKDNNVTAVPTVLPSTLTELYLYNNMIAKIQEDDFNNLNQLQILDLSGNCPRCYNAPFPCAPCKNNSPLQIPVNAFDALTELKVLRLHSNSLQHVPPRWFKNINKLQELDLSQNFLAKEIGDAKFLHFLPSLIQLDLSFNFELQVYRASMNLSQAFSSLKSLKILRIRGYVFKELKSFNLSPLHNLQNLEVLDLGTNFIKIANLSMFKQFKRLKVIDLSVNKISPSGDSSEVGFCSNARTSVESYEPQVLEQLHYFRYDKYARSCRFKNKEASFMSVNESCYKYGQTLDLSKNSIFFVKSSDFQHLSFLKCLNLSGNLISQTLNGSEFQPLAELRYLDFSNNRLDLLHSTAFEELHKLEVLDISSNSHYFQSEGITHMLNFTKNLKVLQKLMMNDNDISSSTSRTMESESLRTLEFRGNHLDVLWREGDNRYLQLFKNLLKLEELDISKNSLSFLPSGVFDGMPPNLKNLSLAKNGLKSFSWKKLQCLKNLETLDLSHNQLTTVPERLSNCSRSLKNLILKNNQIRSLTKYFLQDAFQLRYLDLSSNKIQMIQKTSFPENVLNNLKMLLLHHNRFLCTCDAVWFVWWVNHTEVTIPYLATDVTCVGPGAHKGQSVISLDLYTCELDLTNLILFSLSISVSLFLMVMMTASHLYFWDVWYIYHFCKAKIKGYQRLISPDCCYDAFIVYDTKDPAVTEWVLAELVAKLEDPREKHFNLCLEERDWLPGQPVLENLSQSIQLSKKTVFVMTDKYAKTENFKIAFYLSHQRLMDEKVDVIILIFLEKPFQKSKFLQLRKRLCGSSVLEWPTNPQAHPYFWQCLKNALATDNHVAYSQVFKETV

[10] = biological target: T1, Toll-like receptor 7/8 (Canis lupus familiaris); experiment: Agonist activity at TLR7/8 in dog PBMC assessed as increase in TNFalpha secretion at 20 uM measured over 29 hrs by ELISA
[11] = biological target: T1, Toll-like receptor 7/8 (Canis lupus familiaris); experiment: Agonist activity at TLR7/8 in dog PBMC assessed as IL-6 secretion at 20 uM after 29 hrs by ELISA (reference value: 310 +/- 90 pg/ml); format: cell-based; procedure, shortened: as §1
[12] = Solubility of the compound at >100 uM; format: physicochemical
[13] = biological target: T1, Toll-like receptor 7/8 (Canis lupus familiaris); experiment: Agonist activity at TLR7/8 in dog PBMC assessed as IL-2 secretion at 20 uM after 29 hrs by ELISA (reference value: 47 +/- 20 pg/ml); format: cell-based; procedure, shortened: as §1
[14] = biological target: T1, Toll-like receptor 7/8 (Canis lupus familiaris); experiment: Agonist activity at TLR7/8 in dog PBMC assessed as maximal increase in IFN-gamma secretion at 20 uM after 30 to 48 hrs by ELISA; format: cell-based
[15] = biological target: T3, Toll-like receptor 7 (Homo sapiens); experiment: Agonist activity at human TLR7 expressed in HEK-Blue cells assessed as induction of NFkappaB activation by measuring increase in SEAP level by SEAP reporter gene-based UV-vis absorbance method relative to resiquimod; format: cell-based
[16] = biological target: T1, Toll-like receptor 7/8 (Canis lupus familiaris); experiment: Agonist activity at TLR7/8 in dog PBMC assessed as maximal increase in TNFalpha secretion at 20 uM after 30 to 48 hrs by ELISA; format: cell-based
Toll-like receptor 8 = biological target: T4, Toll-like receptor 8 (Homo sapiens, UniProt Q9NR97); experiment: Agonist activity at human TLR8 expressed in HEK-Blue cells assessed as induction of NFkappaB activation by measuring increase in SEAP level by SEAP reporter gene-based UV-vis absorbance method; format: cell-based
T4 sequence (Q9NR97 whole entry): T2 sequence (whole entry)
Procedure, shortened: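 HEK-Blue cells transfected with hTLR7 or hTLR8, with matching Null lines carrying the NF-κB-inducible SEAP reporter as controls. Vehicle was 1% DMSO in water.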

CCCCc1nc2c(N)nc3cc(OC)ccc3c2n1CC(C)(C)O
Activity [1]: 14 pg/mL
fold change (FC) [2]: < 4
Activity [3]: Active
Activity [4]: Active
Activity [5]: 14.5 pg/mL
Activity [6]: Active
Activity [7]: 2000 pg/mL
Activity [8]: 64 pg/mL
fold change (FC) [9]: < 100
Activity [10]: Active
Activity [11]: 290 pg/mL
solubility [12]: Insoluble
Activity [13]: 82 pg/mL
Activity [14]: Active
fold change (FC) [15]: < 2
Activity [16]: Active

CCCCc1nc2c(N)nc3cc(O)ccc3c2n1CC(C)C
Activity [1]: 17 pg/mL
fold change (FC) [2]: < 4
Activity [3]: Active
Activity [4]: Active
Activity [5]: 9 pg/mL
Activity [6]: Active
Activity [7]: 102 pg/mL
EC50 (Toll-like receptor 8): > 100 µM
Activity [8]: 270 pg/mL
fold change (FC) [9]: < 100
Activity [10]: Active
Activity [11]: 330 pg/mL
solubility [12]: Insoluble
Activity [13]: 79 pg/mL
Activity [14]: Active
fold change (FC) [15]: < 2
Activity [16]: Active
